{"data": "Measured values of several laboratories", "target": "Serine/threonine-protein kinase D1 (PRKD1, Homo sapiens, UniProt Q15139)", "One construct used (Q15139 1-912)": "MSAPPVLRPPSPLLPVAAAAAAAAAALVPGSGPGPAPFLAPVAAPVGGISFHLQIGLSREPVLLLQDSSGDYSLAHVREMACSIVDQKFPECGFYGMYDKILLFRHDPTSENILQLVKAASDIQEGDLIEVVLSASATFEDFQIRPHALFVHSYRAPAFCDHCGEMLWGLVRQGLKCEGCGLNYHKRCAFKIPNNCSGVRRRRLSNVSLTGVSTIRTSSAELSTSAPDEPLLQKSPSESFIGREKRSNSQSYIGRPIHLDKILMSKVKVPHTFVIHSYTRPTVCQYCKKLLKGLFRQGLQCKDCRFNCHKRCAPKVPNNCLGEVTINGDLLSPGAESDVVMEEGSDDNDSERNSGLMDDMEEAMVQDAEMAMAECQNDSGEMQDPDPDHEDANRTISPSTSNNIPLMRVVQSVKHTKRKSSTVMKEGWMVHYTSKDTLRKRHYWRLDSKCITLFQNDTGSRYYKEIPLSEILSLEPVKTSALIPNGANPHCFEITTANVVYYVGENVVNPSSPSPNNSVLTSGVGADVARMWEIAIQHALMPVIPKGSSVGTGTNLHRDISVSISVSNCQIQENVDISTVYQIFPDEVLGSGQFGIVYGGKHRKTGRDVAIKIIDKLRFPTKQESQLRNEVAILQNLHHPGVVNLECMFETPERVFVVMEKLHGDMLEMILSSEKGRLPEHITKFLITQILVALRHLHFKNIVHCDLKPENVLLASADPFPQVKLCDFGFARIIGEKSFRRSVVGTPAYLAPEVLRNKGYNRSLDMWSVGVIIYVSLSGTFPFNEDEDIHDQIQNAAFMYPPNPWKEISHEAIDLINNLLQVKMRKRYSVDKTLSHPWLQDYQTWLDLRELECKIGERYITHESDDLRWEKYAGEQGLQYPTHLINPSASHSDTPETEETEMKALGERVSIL", "note": "Compare with care: the assays were run in different laboratories."}
{"Structure (SMILES)": "N[C@@H]1CCN(c2nccc(-c3cnn4ncccc34)n2)C1", "read-out": "binding", "concentration": "1 µM", "remaining binding [%]": 99}
{"Structure (SMILES)": "COc1cnc(Nc2cccc(S(N)(=O)=O)c2)nc1N1CCN(c2ccccc2)C(=O)C1", "read-out": "binding", "technique": "competition with immobilised ligand", "concentration": "1 µM", "remaining binding [%]": 100}
{"Structure (SMILES)": "CS(=O)(=O)N1CCCC(NC(=O)[C@H](CCC2CCCCC2)NC(=O)c2ccc(CNC(=O)c3cnc4ccccn34)cc2)C1 (some centres unmarked)", "read-out": "cell-free assay", "technique": "competition with immobilised ligand", "concentration": "0.1 µM", "remaining binding [%]": 93}
{"Structure (SMILES)": "O=C(Nc1c[nH]nc1C(=O)NC1CCNCC1)c1cc(F)cc(F)c1", "read-out": "binding", "technique": "competition with immobilised ligand", "concentration": "1 µM", "remaining binding [%]": 94}
{"Structure (SMILES)": "O=S(=O)(NC1CCC(c2cc(F)ccc2F)(S(=O)(=O)c2ccc(Cl)cc2)CC1)C(F)(F)F (centres unmarked)", "read-out": "cell-free assay", "technique": "competition with immobilised ligand", "concentration": "1 µM", "remaining binding [%]": 100}
{"Structure (SMILES)": "CN(CCCC(F)(F)F)c1nccc(-c2cnn3ncccc23)n1", "read-out": "binding", "concentration": "1 µM", "remaining binding [%]": 95}
{"Structure (SMILES)": "O=C(c1ccc(Nc2ncc(Cl)c(-c3cc4ccccc4s3)n2)cc1)N1CCC(N2CCCC2)CC1", "read-out": "binding", "technique": "competition with immobilised ligand", "concentration": "1 µM", "remaining binding [%]": 28}
{"Structure (SMILES)": "c1cnn2ncc(-c3ccnc(N4CCC45COC5)n3)c2c1", "read-out": "binding", "concentration": "1 µM", "remaining binding [%]": 87}
{"Structure (SMILES)": "CCCOc1ccc([C@@H]2[C@@H](C(=O)O)[C@H](c3ccc4c(c3)OCO4)CN2CC(=O)Nc2c(CC)cccc2CC)cc1", "read-out": "cell-free assay", "technique": "competition with immobilised ligand", "concentration": "1 µM", "remaining binding [%]": 96}
{"Structure (SMILES)": "CN(C)c1nccc(-c2cnc3ncccn23)n1", "read-out": "binding", "concentration": "1 µM", "remaining binding [%]": 61}
{"Structure (SMILES)": "FC(F)(F)Oc1cccc(-c2cnc3ccc(-c4ccncc4)nn23)c1", "read-out": "cell-free assay", "technique": "competition with immobilised ligand", "concentration": "5 µM", "remaining binding [%]": 100}
{"Structure (SMILES)": "CC1=C(C#N)C(c2ccc3c(c2)c(NC(=O)c2ccccc2C)nn3C)C(C#N)=C(C)N1", "read-out": "cell-free assay", "technique": "competition with immobilised ligand", "concentration": "1 µM", "remaining binding [%]": 92}
{"Structure (SMILES)": "C[C@@H](c1ccc(-n2cnc3c(N)ncnc32)cc1)N1CCc2nn(C)c(Cc3ccccc3)c2C1=O", "read-out": "binding", "technique": "competition with immobilised ligand", "concentration": "0.1 µM", "remaining binding [%]": 48}
{"Structure (SMILES)": "COc1ccnn2ncc(-c3ccnc(N(C)C)n3)c12", "read-out": "binding", "concentration": "1 µM", "remaining binding [%]": 100}
{"Structure (SMILES)": "COc1cnc(Nc2cccc(S(N)(=O)=O)c2)nc1N1CCN(c2ccccc2)CC1", "read-out": "binding", "technique": "competition with immobilised ligand", "concentration": "1 µM", "remaining binding [%]": 100}
{"Structure (SMILES)": "COCCOc1nc(-c2ccc(Cl)nc2)nc2c1CN(C(=O)c1ncn3ccccc13)CC2", "read-out": "cell-free assay", "technique": "competition with immobilised ligand", "concentration": "0.1 µM", "remaining binding [%]": 90}
{"Structure (SMILES)": "O=C(c1ccc(Nc2ncc(Cl)c(-c3ccc(Cl)s3)n2)cc1)N1CCC(N2CCCC2)CC1", "read-out": "binding", "technique": "competition with immobilised ligand", "concentration": "1 µM", "remaining binding [%]": 32}
{"Structure (SMILES)": "CN([C@@H]1CCc2c(CC(=O)O)c3cc(S(C)(=O)=O)ccc3n2C1)S(=O)(=O)c1ccc(F)cc1", "read-out": "cell-free assay", "technique": "competition with immobilised ligand", "concentration": "1 µM", "remaining binding [%]": 75}
{"Structure (SMILES)": "O=C(c1ccc(Nc2nccc(-c3cc4ccccc4s3)n2)cc1)N1CCC(N2CCCC2)CC1", "read-out": "binding", "technique": "competition with immobilised ligand", "concentration": "1 µM", "remaining binding [%]": 64}
{"Structure (SMILES)": "Cc1cnn2ncc(-c3ccnc(N(C)C)n3)c2c1", "read-out": "binding", "concentration": "1 µM", "remaining binding [%]": 95}
